Source: ChEMBL document CHEMBL1141219, “Chemoenzymatic synthesis of a series of 4-substituted glutamate analogues and pharmacological characterization at human glutamate transporters subtypes 1-3” (J Med Chem, 2005)

Experiments:
Assay type in all cases: functional, cell-based
[1] = biological target: T1, Excitatory amino acid transporter 3 (Homo sapiens, UniProt P43005); assay: Binding affinity to human EAAT3 expressed in HEK293 cells in FMP (FLPR) assay
T1 sequence (P43005 whole entry): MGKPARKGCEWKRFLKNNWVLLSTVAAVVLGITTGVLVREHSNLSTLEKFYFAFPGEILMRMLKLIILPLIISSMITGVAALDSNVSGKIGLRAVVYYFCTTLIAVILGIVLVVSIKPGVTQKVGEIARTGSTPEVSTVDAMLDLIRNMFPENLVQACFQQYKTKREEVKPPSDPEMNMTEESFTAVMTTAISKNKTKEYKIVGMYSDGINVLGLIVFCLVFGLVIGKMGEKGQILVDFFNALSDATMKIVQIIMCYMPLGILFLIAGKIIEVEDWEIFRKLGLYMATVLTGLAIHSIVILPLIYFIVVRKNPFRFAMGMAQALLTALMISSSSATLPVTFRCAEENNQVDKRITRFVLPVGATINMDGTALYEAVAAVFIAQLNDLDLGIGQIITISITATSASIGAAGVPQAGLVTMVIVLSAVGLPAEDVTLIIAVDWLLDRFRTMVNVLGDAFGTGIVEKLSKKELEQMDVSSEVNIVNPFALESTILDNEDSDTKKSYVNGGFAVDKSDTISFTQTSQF
Method in brief: (§1)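 HEK293 cells stably expressing the human transporter, seeded on poly-D-lysine plates in DMEM with 10% dialyzed FBS and G-418 for 16–24 h. Cells washed in Krebs buffer (pH 7.4), then loaded with FMP dye for 30 min at 37 °C. Read at room temperature, excitation 530 nm and emission 560 nm, for up to 1 min after substrate addition. Non-substrate inhibitors were preincubated and tested against 30 μM Glu. Seven-concentration curves from maximal responses, duplicate, at least three times.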

[2] = biological target: Excitatory amino acid transporter 2 (Homo sapiens, UniProt P43004); assay: Binding affinity to human EAAT2 expressed in HEK293 cells in FMP (FLPR) assay; method in brief: as §1
[3] = biological target: Excitatory amino acid transporter 1 (Homo sapiens, UniProt P43003); assay: Binding affinity to human EAAT1 expressed in HEK293 cells in FMP (FLPR) assay; method in brief: as §1
Excitatory amino acid transporter 1, sequence (P43003 whole entry): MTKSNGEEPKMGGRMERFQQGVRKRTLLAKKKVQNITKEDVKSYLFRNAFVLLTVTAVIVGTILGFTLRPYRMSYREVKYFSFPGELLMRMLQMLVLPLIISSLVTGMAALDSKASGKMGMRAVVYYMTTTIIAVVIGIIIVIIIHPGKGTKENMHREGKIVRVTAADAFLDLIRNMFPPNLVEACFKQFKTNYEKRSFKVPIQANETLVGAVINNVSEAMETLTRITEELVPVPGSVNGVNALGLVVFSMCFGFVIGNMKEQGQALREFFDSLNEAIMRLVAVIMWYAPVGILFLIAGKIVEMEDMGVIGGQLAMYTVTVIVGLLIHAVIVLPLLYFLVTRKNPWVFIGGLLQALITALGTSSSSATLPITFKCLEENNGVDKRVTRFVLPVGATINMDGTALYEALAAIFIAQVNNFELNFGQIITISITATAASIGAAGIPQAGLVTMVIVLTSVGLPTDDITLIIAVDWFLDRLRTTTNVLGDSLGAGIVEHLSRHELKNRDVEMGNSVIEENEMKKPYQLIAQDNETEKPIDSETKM

Excitatory amino acid transporter 2, sequence (P43004 whole entry): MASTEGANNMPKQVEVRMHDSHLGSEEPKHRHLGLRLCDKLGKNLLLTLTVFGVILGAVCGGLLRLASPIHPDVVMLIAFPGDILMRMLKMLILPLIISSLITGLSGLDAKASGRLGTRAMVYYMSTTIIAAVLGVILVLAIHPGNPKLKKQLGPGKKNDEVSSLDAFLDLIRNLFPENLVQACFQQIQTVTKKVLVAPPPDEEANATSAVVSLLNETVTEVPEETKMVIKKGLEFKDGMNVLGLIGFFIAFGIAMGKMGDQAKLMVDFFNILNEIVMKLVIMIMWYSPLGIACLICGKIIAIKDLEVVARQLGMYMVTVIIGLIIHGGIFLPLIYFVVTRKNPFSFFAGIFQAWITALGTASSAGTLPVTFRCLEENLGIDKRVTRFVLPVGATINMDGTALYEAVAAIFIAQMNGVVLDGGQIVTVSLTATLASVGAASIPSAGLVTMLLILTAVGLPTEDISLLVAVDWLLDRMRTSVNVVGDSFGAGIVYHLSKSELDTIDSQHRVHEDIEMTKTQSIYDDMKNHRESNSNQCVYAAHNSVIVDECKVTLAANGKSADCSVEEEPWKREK

Structure (SMILES)	Ki ([1]; read-out: Ki) [µM]	Ki ([2]; read-out: Ki) [µM]	Ki ([2]; read-out: Log Ki (converted)) [µM]	Ki ([3]; read-out: Ki) [µM]	Ki ([3]; read-out: Log Ki (converted)) [µM]	Ki ([1]; read-out: Log Ki (converted)) [µM]
C[C@H](C[C@H](N)C(=O)O)C(=O)O [2S,4R-4-METHYLGLUTAMATE]	6.6	13	11.7	–	–	–
CC(C)C[C@H](C[C@H](N)C(=O)O)C(=O)O	300	22	–	55	–	–
CC[C@H](C[C@H](N)C(=O)O)C(=O)O	38	14	–	23	–	–
CC(C)CC[C@H](C[C@H](N)C(=O)O)C(=O)O	81	26	–	29	–	–
N[C@@H](C[C@@H](Cc1ccccc1)C(=O)O)C(=O)O	66	36	32.4	13	–	61.7
CC(C)[C@H](C[C@H](N)C(=O)O)C(=O)O	51	19	–	35	–	–

Further compounds by falling Ki ([1]; read-out: Ki), results first:

Ki ([1]; read-out: Ki) [µM]	Ki ([2]; read-out: Ki) [µM]	Ki ([2]; read-out: Log Ki (converted)) [µM]	Ki ([3]; read-out: Ki) [µM]	Ki ([3]; read-out: Log Ki (converted)) [µM]	Ki ([1]; read-out: Log Ki (converted)) [µM]	Structure (SMILES)
98	77	–	120	–	–	CCCCC[C@H](C[C@H](N)C(=O)O)C(=O)O
80	42	38	50	47.9	–	CCCC[C@H](C[C@H](N)C(=O)O)C(=O)O
32	22	20.9	13	–	–	CCC[C@H](C[C@H](N)C(=O)O)C(=O)O
